In ChEMBL document CHEMBL1149247, “New COX-2/5-LOX inhibitors: apoptosis-inducing agents potentially useful in prostate cancer chemotherapy” (J Med Chem, 2004):
The source made the active and inactive calls. The rule behind the calls is not given here.

Assays:
[1] = system: PC-3; test: Cell cycle arrest in human PC3 cells by accumulation at G1 phase at 10 uM after 72 hrs by FACS flow cytometry; assay type: functional
Summary of the method: (§1)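 LNCaP or PC 3 cells seeded in 6-well plates, synchronized 24 h in serum-free medium, treated 72 h with varying compound concentrations; trypsinized cells pooled with supernatants, pelleted, fixed in cold ethanol overnight at 4 °C, then 30 min in PBS with RNase and propidium iodide. FACScan flow cytometry quantified sub-G1 (sub-diploid), G1, S and G2-M fractions as percent of cells.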

[2] = species: Homo sapiens; test: Selectivity for COX2 over COX1
Summary of the method: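 Ratio of COX-1 to COX-2 IC50s, each taken from PGE2 production in CHO cells transfected with COX-1 or with COX-2. Cells were seeded and, 18 h later, given fresh Ham's F12 with 10% fetal calf serum with or without compound. After 10 min they were stimulated with arachidonic acid, then for 10 min with calcium ionophore A 23187. Intracellular PGE2 was read by enzyme immunoassay, n = 2.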

[3] = system: PC-3; test: Antiproliferative activity against androgen-independent human PC3 cells after 72 hrs by MTT test; assay type: functional, cell-based; details: PC-3, 72 h
Summary of the method: (§2)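 Prostate carcinoma cells kept at 37 °C, 5% CO2 in RPMI 1640 with 10% fetal calf serum; seeded 1.8 × 10⁴ (PC 3) or 5.0 × 10⁴ (LNCaP) cells/well, grown 3 days, serum-starved 24 h for synchronization, then exposed 72 h to compounds in medium (<0.1% DMSO); growth read by colorimetric MTT. Mean of at least four independent determinations; single-dose lines at 100 μM.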

[4] = system: PC-3; test: Inhibition of MMP9 secretion in androgen-independent human PC3 cells; assay type: functional, cell-based
[5] = system: PC-3; test: Cell cycle arrest in human PC3 cells by accumulation at S phase at 10 uM after 72 hrs by FACS flow cytometry; assay type: functional; summary of the method: as §1
[6] = system: LNCaP; test: Cell cycle arrest in human LNCaP cells by accumulation at subG1 phase at 10 uM after 72 hrs by FACS flow cytometry; assay type: functional; summary of the method: as §1
[7] = system: PC-3; test: Cell cycle arrest in human PC3 cells by accumulation at subG1 phase at 10 uM after 72 hrs by FACS flow cytometry; assay type: functional; summary of the method: as §1
[8] = molecular target: Prostaglandin G/H synthase 1 (Homo sapiens, UniProt P23219); test: Inhibition of COX1 expressed in CHO cells assessed as inhibition of arachidonic acid-stimulated PGE2 production by enzyme immunoassay; assay type: functional, cell-based
[9] = system: LNCaP; test: Cell cycle arrest in human LNCaP cells by accumulation at G1 phase at 10 uM after 72 hrs by FACS flow cytometry; assay type: functional; summary of the method: as §1
[10] = system: LNCaP; test: Cell cycle arrest in human LNCaP cells by accumulation at G2M phase at 10 uM after 72 hrs by FACS flow cytometry; assay type: functional; summary of the method: as §1
[11] = molecular target: T1, Prostaglandin G/H synthase 2 (Homo sapiens, UniProt P35354); test: Inhibition of COX2 expressed in CHO cells assessed as inhibition of arachidonic acid-stimulated PGE2 production by enzyme immunoassay
T1 sequence (P35354 whole entry): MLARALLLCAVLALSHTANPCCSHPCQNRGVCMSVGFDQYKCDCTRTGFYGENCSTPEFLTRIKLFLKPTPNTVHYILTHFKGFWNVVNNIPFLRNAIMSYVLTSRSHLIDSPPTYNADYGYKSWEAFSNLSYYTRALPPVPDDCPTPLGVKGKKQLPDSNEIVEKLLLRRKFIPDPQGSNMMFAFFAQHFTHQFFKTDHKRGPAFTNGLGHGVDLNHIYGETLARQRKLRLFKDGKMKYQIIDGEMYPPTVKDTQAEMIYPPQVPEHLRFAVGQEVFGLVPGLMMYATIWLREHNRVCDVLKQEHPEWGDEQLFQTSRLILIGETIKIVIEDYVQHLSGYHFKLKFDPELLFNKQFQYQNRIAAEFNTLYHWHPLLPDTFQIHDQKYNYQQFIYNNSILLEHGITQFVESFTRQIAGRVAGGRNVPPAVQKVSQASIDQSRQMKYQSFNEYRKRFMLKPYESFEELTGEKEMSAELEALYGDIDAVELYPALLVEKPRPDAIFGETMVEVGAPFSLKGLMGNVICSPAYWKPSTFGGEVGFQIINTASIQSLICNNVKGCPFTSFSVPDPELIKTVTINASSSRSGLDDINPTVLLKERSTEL

[12] = molecular target: T2, Polyunsaturated fatty acid 5-lipoxygenase (Homo sapiens, UniProt P09917); test: Inhibition of 5LOX in human whole blood assessed as inhibition of calcium ionophore A 23187-stimulated 5HETE production by HPLC analysis; assay type: functional, tissue-based
T2 sequence (P09917 whole entry): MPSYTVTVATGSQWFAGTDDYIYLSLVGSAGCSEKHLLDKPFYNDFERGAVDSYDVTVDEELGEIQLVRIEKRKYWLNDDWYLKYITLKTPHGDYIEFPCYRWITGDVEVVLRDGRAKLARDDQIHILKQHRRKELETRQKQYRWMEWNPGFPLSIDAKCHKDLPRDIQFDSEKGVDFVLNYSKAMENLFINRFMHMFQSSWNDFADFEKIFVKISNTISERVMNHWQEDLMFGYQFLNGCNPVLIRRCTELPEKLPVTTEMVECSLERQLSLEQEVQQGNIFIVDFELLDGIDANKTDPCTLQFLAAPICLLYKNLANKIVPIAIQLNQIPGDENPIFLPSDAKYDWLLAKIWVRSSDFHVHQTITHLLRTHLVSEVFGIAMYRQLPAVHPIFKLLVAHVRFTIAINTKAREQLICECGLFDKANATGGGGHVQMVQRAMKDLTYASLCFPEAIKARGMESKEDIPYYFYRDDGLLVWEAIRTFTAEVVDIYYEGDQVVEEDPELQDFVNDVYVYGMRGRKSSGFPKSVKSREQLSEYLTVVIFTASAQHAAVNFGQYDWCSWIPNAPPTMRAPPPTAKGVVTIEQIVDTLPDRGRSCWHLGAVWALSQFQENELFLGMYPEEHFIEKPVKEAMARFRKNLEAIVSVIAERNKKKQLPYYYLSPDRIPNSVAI
Summary of the method: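 Heparinized human whole blood, 1 mL aliquots, preincubated 15 min at 37 °C with compound or DMSO vehicle; then stimulated with 40 μM A 23187 for 15 min at 37 °C. 5-HETE extracted into ethyl acetate, then HPLC on a C18 column, methanol/water/acetic acid 80:20:0.08, pH 6.0, UV at 234 nm. IC50 from n = 2.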

[13] = system: PC-3; test: Cell cycle arrest in human PC3 cells by accumulation at G2M phase at 10 uM after 72 hrs by FACS flow cytometry; assay type: functional; summary of the method: as §1
[14] = system: LNCaP; test: Cell cycle arrest in human LNCaP cells by accumulation at S phase at 10 uM after 72 hrs by FACS flow cytometry; assay type: functional; summary of the method: as §1
[15] = system: LNCaP; test: Antiproliferative activity against androgen-sensitive human LNCaP cells after 72 hrs by MTT test; assay type: functional, cell-based; summary of the method: as §2
[16] = system: PC-3; test: Cell cycle arrest in human PC3 cells by accumulation at G1 phase at 100 uM after 72 hrs by FACS flow cytometry; assay type: functional; summary of the method: as §1
[17] = system: PC-3; test: Cell cycle arrest in human PC3 cells by accumulation at G2M phase at 100 uM after 72 hrs by FACS flow cytometry; assay type: functional; summary of the method: as §1
[18] = system: PC-3; test: Cell cycle arrest in human PC3 cells by accumulation at S phase at 100 uM after 72 hrs by FACS flow cytometry; assay type: functional; summary of the method: as §1
[19] = system: LNCaP; test: Cell cycle arrest in human LNCaP cells by accumulation at subG1 phase at 100 uM after 72 hrs by FACS flow cytometry; assay type: functional; summary of the method: as §1
[20] = system: PC-3; test: Antiproliferative activity against androgen-independent human PC3 cells at 100 uM after 72 hrs by MTT test; assay type: functional; summary of the method: as §2
[21] = system: LNCaP; test: Cell cycle arrest in human LNCaP cells by accumulation at G2M phase at 100 uM after 72 hrs by FACS flow cytometry; assay type: functional; summary of the method: as §1
[22] = system: LNCaP; test: Cell cycle arrest in human LNCaP cells by accumulation at S phase at 100 uM after 72 hrs by FACS flow cytometry; assay type: functional; summary of the method: as §1
[23] = system: PC-3; test: Cell cycle arrest in human PC3 cells by accumulation at subG1 phase at 100 uM after 72 hrs by FACS flow cytometry; assay type: functional; summary of the method: as §1
[24] = system: LNCaP; test: Cell cycle arrest in human LNCaP cells by accumulation at G1 phase at 100 uM after 72 hrs by FACS flow cytometry; assay type: functional; summary of the method: as §1

Sequence of Prostaglandin G/H synthase 1 (P23219 whole entry): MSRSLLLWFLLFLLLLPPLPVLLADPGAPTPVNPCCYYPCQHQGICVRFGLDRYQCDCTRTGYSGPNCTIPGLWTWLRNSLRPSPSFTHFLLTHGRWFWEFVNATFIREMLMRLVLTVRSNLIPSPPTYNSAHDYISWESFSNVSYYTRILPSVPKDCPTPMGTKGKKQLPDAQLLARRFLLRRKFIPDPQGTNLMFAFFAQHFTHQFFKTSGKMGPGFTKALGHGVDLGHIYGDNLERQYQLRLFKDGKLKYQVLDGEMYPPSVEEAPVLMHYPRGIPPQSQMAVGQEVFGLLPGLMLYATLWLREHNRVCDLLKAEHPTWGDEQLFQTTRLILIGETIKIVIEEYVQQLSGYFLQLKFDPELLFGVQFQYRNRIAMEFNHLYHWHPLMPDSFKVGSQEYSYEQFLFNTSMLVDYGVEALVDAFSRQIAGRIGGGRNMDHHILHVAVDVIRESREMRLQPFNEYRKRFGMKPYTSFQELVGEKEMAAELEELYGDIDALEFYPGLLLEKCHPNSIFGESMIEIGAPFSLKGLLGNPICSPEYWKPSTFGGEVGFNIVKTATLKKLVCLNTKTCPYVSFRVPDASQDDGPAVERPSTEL

Q: With COC1(c2cc(F)cc(OCc3cc(-c4ccccc4)n(-c4ccc(S(N)(=O)=O)cc4)n3)c2)CCOCC1 as the compound, how does the Activity [1] read?
A: 71.5%

Q: And the Selectivity ratio [2]?
A: 257

Q: What about the IC50 [3] of the same compound?
A: 45.9 µM

Q: And the Activity [4]?
A: Active

Q: And the Activity [5]?
A: 6.6%

Q: And the Activity [6]?
A: 10.8%

Q: What about the Activity [7] of the same compound?
A: 2.1%

Q: And the IC50 [8]?
A: 25.7 µM

Q: And the Activity [9]?
A: 74.2%

Q: What about the Activity [10] of the same compound?
A: 8.2%

Q: And the IC50 [11]?
A: 0.1 µM

Q: What about the IC50 [12] of the same compound?
A: 0.74 µM

Q: And the Activity [13]?
A: 19.5%

Q: And the Activity [14]?
A: 6.9%

Q: And the IC50 [15]?
A: 49.7 µM

Q: With COC1(c2cc(F)cc(OCc3cc(-c4ccccc4)n(-c4ccc(S(C)(=O)=O)cc4)n3)c2)CCOCC1 as the compound, how does the Activity [16] read?
A: 67.8%

Q: What about the Activity [17] of the same compound?
A: 25.9%

Q: And the Activity [18]?
A: 5.1%

Q: What about the Activity [6] of the same compound?
A: 3.6%

Q: What about the Activity [19] of the same compound?
A: 3.9%

Q: What about the Activity [20] of the same compound?
A: 45%

Q: What about the Activity [21] of the same compound?
A: 12%

Q: And the Activity [22]?
A: 9.9%

Q: And the IC50 [8]?
A: 26.1 µM

Q: What about the Activity [23] of the same compound?
A: 1.2%

Q: And the Activity [24]?
A: 74.2%

Q: What about the Activity [9] of the same compound?
A: 70.1%

Q: What about the Activity [10] of the same compound?
A: 14.7%

Q: And the IC50 [12]?
A: 0.3 µM

Q: What about the Activity [14] of the same compound?
A: 11.2%

Q: And the IC50 [15]?
A: 83.4 µM
